Most compounds without a hit are left out; they make up all but 2.6% or so of the library.
SENP7 inh: SENP7 protease inhibition; Q9BQF6; recombinant SENP7, Z-RLRGG-aminoluciferin luminescence, 40 min; inhibition, % at 5 µM; 330,000 compounds, 1.5% hits; AID 434973;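 active = inhibition above about 50% at the single test dose, limit read from the data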
Target sequence (Q9BQF6 706-1050 limits assumed): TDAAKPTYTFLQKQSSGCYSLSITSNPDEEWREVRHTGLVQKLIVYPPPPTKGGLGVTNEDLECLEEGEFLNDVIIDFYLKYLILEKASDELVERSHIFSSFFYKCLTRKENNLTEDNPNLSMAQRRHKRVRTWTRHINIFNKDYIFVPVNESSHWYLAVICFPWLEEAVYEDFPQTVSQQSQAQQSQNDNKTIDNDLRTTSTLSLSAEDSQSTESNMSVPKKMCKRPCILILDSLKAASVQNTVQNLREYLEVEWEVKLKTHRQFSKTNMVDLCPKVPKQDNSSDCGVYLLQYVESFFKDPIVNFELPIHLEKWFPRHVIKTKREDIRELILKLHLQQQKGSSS
SENP8 block-1: SENP8 (human) protease inhibition | inhibition, % at 20 µM | recombinant SENP8, Nedd8 substrate fluorescence | AID 602440 | 360,000 compounds, 0.64% hits; in the data active = inhibition mostly above about 40%, no sharp cut-off; inactive = mostly below about 27%
Target sequence (Q96LD8 whole entry, looked up): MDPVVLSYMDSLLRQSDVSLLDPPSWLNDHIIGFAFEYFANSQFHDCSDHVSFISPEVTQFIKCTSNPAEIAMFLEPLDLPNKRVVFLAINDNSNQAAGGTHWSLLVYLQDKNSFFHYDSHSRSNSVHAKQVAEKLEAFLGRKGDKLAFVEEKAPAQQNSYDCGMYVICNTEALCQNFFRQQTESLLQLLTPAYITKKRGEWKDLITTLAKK
SENP8 block-2: blocks the human protease SENP8; Q96LD8; purified SENP8, Z-RLRGG-aminoluciferin cleavage, luminescence; inhibition, % at 10 µM; 330,000 compounds, 1.2% hits; in the data active = inhibition above about 50%
Platelet DG rel: platelet dense granule release activity; human platelet-rich plasma, SFLLRN dense granule ATP release, luminescence; inhibition, %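 (compounds screened at 7.5 µM in platelet-rich plasma)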; 300,000 compounds, 0.22% hits;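 active = mean replicate score, as percent of positive control, at or above 50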
SENP1 inh: blocks the human SENP1 SUMO protease catalytic domain. AID 624204. 360,000 compounds, 0.21% hits. inhibition, % at 10 µM. Q9P0U3. recombinant SENP1 catalytic domain, CyPet-SUMO1-YPet FRET cleavage;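 active = inhibition at least 30% at 10 µM, raw YFP signal under a set limit, fluorescence ratio 0.5 to 1.5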
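Assay system: hSENP1 catalytic domain, recombinant. Amount: SENP1 enzyme, 20 pM final. Schedule: 50 min reaction, RT, dark. Technique: FRET, CFP and YFP emission. Control set: no-enzyme wells low, DMSO-plus-enzyme wells high control.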
SENP6 block: SENP6 protease inhibition. AID 2599. Q9GZR1. inhibition, % at 10 µM. Recombinant SENP6 catalytic domain, aminoluciferin luminescence. 330,000 compounds, 1.8% hits;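 active = inhibition above about 50% at the single tested dose, limit read from the data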
SENP8 conf-1: confirmation of human SENP8 protease inhibitors; AID 488912; 6,200 compounds, 40% hits; Recombinant SENP8, Z-RLRGG-aminoluciferin luminescence, 60 min; inhibition, % at 12.5 µM; shares compounds with SENP7 inh;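 active = mean inhibition across replicates above about 50%, limit read from the data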
SENP6 conf: human SENP6 inhibition, confirmed; shares compounds with SENP7 inh; recombinant SENP6, Z-RLRGG-aminoluciferin luminescence; inhibition, % at 12.5 µM; 6,200 compounds, 58% hits; AID 488915
SENP7 conf: human SENP7 inhibition, confirmed; recombinant SENP7, Z-RLRGG-aminoluciferin luminescence, 40 min; 6,200 compounds, 69% hits; inhibition, % at 12.5 µM; shares compounds with SENP7 inh
Casp3 SENP sel: inhibits human caspase-3 in SENP selectivity test. 6,200 compounds, 60% hits. purified caspase-3, Z-DEVD-aminoluciferin luminescence, 60 min. inhibition, % at 12.5 µM. AID 488918. shares compounds with SENP7 inh;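 active = mean inhibition above about 50%, limit read from the data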
SENP luc ctr: counter-screen for SENP inhibitors: luminescence interference. shares compounds with SENP7 inh. Pre-incubated SENP8/Z-RLRGG-aminoluciferin, luciferase luminescence interference. AID 488919. 6,200 compounds, 39% hits. inhibition, % at 12.5 µM;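 active = mean inhibition above about 50% when retested at one dose, limit read from the data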
SENP8 conf-2: SENP8 (human) inhibition, single concentration confirmation | purified SENP8, Nedd8-AMC/pro-Nedd8 cleavage fluorescence, 30 min | inhibition, % at 25 µM | 1,400 compounds, 15% hits | shares compounds with SENP8 block-1 | AID 624319; in the data active = inhibition mostly above about 39%, no sharp cut-off; inactive = mostly below about 34%
SENP1 conf: SENP1 (human) inhibition, single concentration confirmation. shares compounds with SENP1 inh. recombinant SENP1, CyPet-SUMO1-YPet FRET cleavage. 520 compounds, 34% hits. inhibition, % at 10 µM; in the data active = inhibition mostly above about 35%, no sharp cut-off; inactive = mostly below about 32%
SENP1 kin conf: confirmation of human SENP1 SUMO protease inhibitors, kinetic; shares compounds with SENP1 inh; recombinant SENP1, CyPet-SUMO1-YPet FRET kinetic cleavage; inhibition, % at 10 µM; 520 compounds, 26% hits; AID 651690; in the data active = inhibition mostly above about 32%, no sharp cut-off; inactive = mostly below about 29%
Each line names hits and unclear results; the compound was inactive in the other large screens (follow-up assays come after a bar, where shown).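 The calls were made as follows, unless noted: active = mean inhibition above about 50% in the one-dose retest (limit read from the data); inactive = the rest.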

CC(=O)N1N=C(c2ccccc2)OC1c1ccc([N+](=O)[O-])s1 (stereo not given)	SENP8 block-1 61.2, SENP6 block 65.7 | SENP8 conf-1 inactive | SENP6 conf inactive | SENP7 conf inactive | Casp3 SENP sel inactive | SENP luc ctr inactive | SENP8 conf-2 39.1
C=CCOc1c(Br)cc(CNn2cn[nH]c2=S)cc1OC	none
CC(NC(=O)COC(=O)c1ccc([N+](=O)[O-])s1)c1ccccc1 (stereo not given)	SENP8 block-1 40.8, SENP8 block-2 61.8, SENP6 block 75.5 | SENP8 conf-1 inactive | SENP6 conf inactive | SENP7 conf inactive | Casp3 SENP sel inactive | SENP luc ctr inactive | SENP8 conf-2 80.7
COc1ccc(-c2cc(=O)n(-c3ccc([N+](=O)[O-])cc3)[nH]2)cc1	SENP8 block-1 86.9, SENP8 block-2 79.3, SENP6 block 92.0 | SENP8 conf-1 inactive | SENP6 conf inactive | SENP7 conf inactive | Casp3 SENP sel inactive | SENP luc ctr inactive | SENP8 conf-2 inactive
CSc1ccn(CCC(=O)O)c(=O)n1	none (no result: Platelet DG rel)
O=C(c1ccc([N+](=O)[O-])o1)N1CCc2ccccc21	SENP8 block-1 48.2, SENP6 block 52.5 | SENP8 conf-1 inactive | SENP6 conf 52.1 | SENP7 conf inactive | Casp3 SENP sel 59.3 | SENP luc ctr inactive | SENP8 conf-2 inactive
Cc1ccc([C@H]2C[C@@H](O)[C@H](n3cc(COC(=O)c4ccccc4)nn3)CN2C(=O)c2cccs2)cc1	none (no result: SENP7 inh, SENP8 block-2, Platelet DG rel, SENP6 block)
COc1ccccc1N1CCN(/N=C/c2ccc(Cl)c([N+](=O)[O-])c2)CC1	none
Cc1cccc(N2CC(C(=O)Nc3ccc4c(c3)OCO4)CC2=O)c1C (stereo not given)	none
COc1cccc(C(=O)Nc2c3c(nn2-c2ccc(Cl)cc2)CS(=O)(=O)C3)c1OC	none
CN(C)c1ccc(N/C=C/C(=O)c2ccco2)cc1	SENP7 inh 95.5, SENP8 block-1 45.0, SENP8 block-2 90.3, Platelet DG rel 67.7, SENP1 inh 71.2, SENP6 block 96.0 | SENP8 conf-1 inactive | SENP6 conf 94.1 | SENP7 conf 100.6 | Casp3 SENP sel 95.2 | SENP luc ctr inactive | SENP8 conf-2 inactive
Cc1ccc(S(=O)(=O)N2CCC(C(=O)NCC(C)(C)N3CCOCC3)CC2)c(C)c1	none (no result: Platelet DG rel)
O=C(N/N=C/c1cc(Br)ccc1O)c1ccncc1	none
O=[N+]([O-])c1nn(-c2ccc3c(c2)OCCO3)n(O)c1=NCc1ccc(F)cc1Cl	SENP7 inh 64.5, SENP8 block-1 51.7, SENP1 inh 62.4, SENP6 block 50.3 | SENP8 conf-1 inactive | SENP6 conf inactive | SENP7 conf inactive | Casp3 SENP sel inactive | SENP luc ctr inactive | SENP8 conf-2 inactive | SENP1 conf inactive | SENP1 kin conf inactive
CC1=NN(c2ccc(Cl)cc2)C(=O)C1C(c1ccccc1O)c1c(C)[nH]n(-c2ccc(Cl)cc2)c1=O (stereo not given)	SENP7 inh 91.9, SENP8 block-1 94.8, SENP6 block 85.6 | SENP8 conf-1 inactive | SENP6 conf inactive | SENP7 conf inactive | Casp3 SENP sel inactive | SENP luc ctr inactive | SENP8 conf-2 inactive
O=C(COC(=O)c1ccc([N+](=O)[O-])s1)NCCc1ccccc1	SENP8 block-1 51.3, SENP8 block-2 68.2, SENP6 block 62.1 (no result: Platelet DG rel) | SENP8 conf-1 84.4 | SENP6 conf 86.1 | SENP7 conf inactive | Casp3 SENP sel inactive | SENP luc ctr inactive | SENP8 conf-2 80.1
Cn1nc(C(C)(C)C)c([N+](=O)[O-])c1C(=O)N1CCOCC1	none
CCOc1cccc(/C=C2\NC(=S)N(c3ccccc3)C2=O)c1O	SENP7 inh 86.5, SENP8 block-2 91.0, SENP1 inh 47.6, SENP6 block 91.9 | SENP8 conf-1 82.7 | SENP6 conf 97.9 | SENP7 conf 102.5 | Casp3 SENP sel 94.5 | SENP luc ctr 68.9 | SENP1 conf 44.8 | SENP1 kin conf inactive
O=C(COC(=O)c1ccc([N+](=O)[O-])s1)NNC(=O)c1ccccc1	SENP8 block-1 48.3, SENP8 block-2 74.6, SENP6 block 70.4 (no result: Platelet DG rel) | SENP8 conf-1 inactive | SENP6 conf 88.3 | SENP7 conf inactive | Casp3 SENP sel inactive | SENP luc ctr inactive | SENP8 conf-2 86.2
O=C(NNc1cc(N2CCOCC2)nc(N2CCOCC2)n1)c1ccc([N+](=O)[O-])cc1	SENP7 inh 52.2, SENP8 block-1 70.0, SENP6 block 82.8 | SENP8 conf-1 inactive | SENP6 conf 56.1 | SENP7 conf inactive | Casp3 SENP sel inactive | SENP luc ctr inactive | SENP8 conf-2 44.3
O=C1NC[C@H](CCCCN2C[C@H](Cc3ccccc3)N(CC3CCCCC3)C(=O)C2=O)N(CCc2ccc(O)cc2)C1=O	none (no result: SENP7 inh, SENP8 block-2, Platelet DG rel, SENP6 block)
Nc1nnc2c(n1)CCCC2	SENP8 block-1 87.8, SENP6 block 56.2 | SENP8 conf-1 inactive | SENP6 conf 60.7 | SENP7 conf inactive | Casp3 SENP sel inactive | SENP luc ctr inactive | SENP8 conf-2 62.9
CCOC(=O)c1nn(-c2ccc(C)c(C)c2)c(=O)c2c(N)scc12	SENP8 block-1 60.4, SENP6 block 50.6 | SENP8 conf-1 inactive | SENP6 conf inactive | SENP7 conf inactive | Casp3 SENP sel inactive | SENP luc ctr inactive | SENP8 conf-2 48.6
CSc1nnc(-c2ccccc2N=Cc2c(C)[nH]n(-c3ccc4ccccc4c3)c2=O)c(=O)[nH]1	SENP8 block-1 40.7, SENP8 block-2 53.4, SENP6 block 77.8 | SENP8 conf-1 inactive | SENP6 conf 62.6 | SENP7 conf inactive | Casp3 SENP sel 66.6 | SENP luc ctr 67.5 | SENP8 conf-2 inactive

Screens deposited in PubChem BioAssay by several laboratories.
